Sampled rows, rich in hits. Any-hit rate of the full collection: about 2%.
PLC-beta3 inh = PLC-beta3 (human) inhibition, primary screen; Q01970; Purified PLC-beta3, fluorogenic substrate, fluorescence; inhibition, % at 12.2 µM; 370,000 compounds, 0.18% hits; AID 720704;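 note: 0% = median of compound wells on plate and 100% = full blocker control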
PvdQ acylase = P. aeruginosa PvdQ acylase inhibition | inhibition, % at 10 µM | AID 488965 | purified PvdQ acylase, fluorescence plate reader | 340,000 compounds, 0.063% hits; in the data active = inhibition above about 30%, passing the limit was not always enough;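 note: 0% = vehicle neutral wells and 100% = reference inhibitor wells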
IMP-1 inhibitor = blocks Pseudomonas aeruginosa IMP-1 metallo-beta-lactamase; AID 1556; inhibition, % at 5.6 µM; purified IMP-1, nitrocefin hydrolysis, epi-absorbance fluorescence; 290,000 compounds, 0.45% hits;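 active = inhibition above the mean plus 3 SD of all compounds in the same screening run, cut at about 4.5% in these data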;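 note: 0% = IMP-1 with DMSO and 100% = DMSO wells lacking enzyme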
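Assay system: purified recombinant IMP-1 beta-lactamase. Input: IMP-1 0.2 nM before substrate addition. Buffer or medium: Zinc- and detergent-supplemented HEPES buffer, pH 7.1. Schedule: 25 °C, 15 min preincubation, 25 min reaction. Signal: Epi-absorbance fluorescence, 480 nm excitation, 530 nm emission. Evaluation: percent inhibition from optical density relative to buffer-blank wells.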
VIM-2 inh = inhibitors of Pseudomonas aeruginosa VIM-2 metallo-beta-lactamase; purified VIM-2, nitrocefin hydrolysis, epi-absorbance fluorescence; inhibition, % at 5.6 µM; 290,000 compounds, 0.89% hits; AID 1527;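 active = inhibition above the mean of all tested compounds plus 3 SD, cutoff set per screening run, cut at about 7.5% in these data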;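 note: red hydrolysis product quenches plate fluorescence so inhibitors raise well fluorescence; 0% = enzyme with DMSO and 100% = DMSO without enzyme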
PLC-gamma1 inh = blocks human PLC-gamma1 enzyme activity; P19174; purified PLC-gamma1, fluorogenic substrate, fluorescence; inhibition, % at 12.2 µM; 370,000 compounds, 0.84% hits; AID 720700; in the data active = inhibition above about 9.5%
PLCgamma1 ctr = inhibits human PLC-gamma1 in PLC-beta3 counter-screen; inhibition, % at 12.3 µM; shares compounds with PLC-gamma1 inh; AID 743258; purified PLC-gamma1, fluorogenic substrate, fluorescence; 3,300 compounds, 3.1% hits; in the data active = inhibition above about 9.5%
PLCb3 confirm = human PLC-beta3 inhibition, confirmation; shares compounds with PLC-gamma1 inh; purified PLC-beta3, fluorogenic substrate fluorescence; inhibition, % at 12.3 µM; 3,300 compounds, 1% hits
An asterisk follows results filed as active; x = no result shown. Cut-off read from the data, not from the text of the source, unless noted: active = inhibition above about 11%; inactive = the rest.

SMILES | PLC-beta3 inh | PvdQ acylase | IMP-1 inhibitor | VIM-2 inh | PLC-gamma1 inh | PLCgamma1 ctr | PLCb3 confirm
CCOc1ccc(C(=O)Nc2ccc3[nH]ncc3c2)cc1 | 6 | -3 | -2 | 0 | 12* | -9 | -1
CC(C)C[C@@H](CN1CCC[C@H]1CN1C(=O)C(=O)NC[C@@H]1Cc1ccc(O)cc1)N1C[C@H](Cc2ccccc2)N(CC2CCCCC2)C(=O)C1=O | -4 | x | x | x | 10* | -5 | -3
O=C(NC1CCCCC1)C(c1ccc2ncccc2c1)N(Cc1ccc2c(c1)OCO2)C(=O)c1cccs1 (stereo unspecified) | 0 | -3 | -2 | -3 | 9.6* | -6 | -2
COC(=O)[C@]12C[C@H](CC(=O)NCCC(C)C)C(=O)N(Cc3ccc(Cl)cc3Cl)C1=C[C@H](C1CCCC1)O[C@@H]2C | 1 | x | x | x | 11* | 3 | 3
CC(C)C[C@H](NC(=O)c1[nH]cnc1C(=O)N[C@H](C)c1ccccc1)C(=O)OCc1ccccc1 | 6 | -6 | -4 | -1 | 9.6* | 0 | 0
Cc1ccc(-n2nnnc2CNC(=O)C2CC(=O)N(c3ccccc3)C2)cc1C (stereo unspecified) | -3 | -6 | -3 | -3 | 13* | 2 | 2
Cc1onc(-c2c(F)cccc2Cl)c1C(=O)N1C=CC(C(F)(F)Cl)=NCC1 | 11* | -10 | -1 | -3 | 13* | 1 | 5
Cc1c(C)c2ccc(OC(C)C(=O)NCc3ccccn3)cc2oc1=O (stereo unspecified) | -126 | -6 | -4 | 0 | -72 | x | x
COc1ccc(S(=O)(=O)N2CCC(C(=O)NCCN3CCOCC3)CC2)cc1 | -4 | -6 | -4 | -3 | 12* | -7 | -2
O=C(NC1CCCC1)C(c1ccccc1)N(C(=O)c1ccco1)C1CCCC1 (stereo unspecified) | -3 | -10 | -2 | 0 | 9.9* | -7 | -1
CCOC(=O)c1ccc(-c2ccc3oc(-c4ccsc4)cc(=O)c3c2)cc1F | -1 | -14 | x | x | 10* | -17 | -14
CCOC(=O)c1sc(NC(=S)NC(=O)C2CCCC2)cc1C | 0 | -7 | 1 | -1 | 0 | x | x
O=C(O)c1ccc(C(=O)c2cc([N+](=O)[O-])cc([N+](=O)[O-])c2)cc1 | -1 | -15 | x | x | 1 | x | x
CCOC(=O)c1cnc2c(cnn2C)c1NCc1ccc(OC)cc1 | -4 | -13 | -3 | 1 | -1 | x | x
O=C(NC(=S)Nc1ccc(-c2ccccc2)cc1)c1ccccc1 | 0 | -10 | x | x | 4 | x | x
COc1cnc(-c2ccccn2)nc1N(C)C | -14 | -9 | -2 | 2 | -19 | x | x
CCCC/C=C1/[C@@H](CC)N(Cc2ccc(OC)cc2OC)C2=N[C@@H](c3ccccc3)CC(=O)N21 | 9 | x | x | x | 7 | x | x
COc1cc2c(c(O)c1OC)C(=O)C(OC)CCC2 (stereo unspecified) | 12* | -7 | 0 | -1 | 4 | -3 | 0
COCCn1c(SCC(=O)N2CCCC2)nc2c(c1=O)SCC2 | 11* | x | x | x | 7 | 4 | 4
COc1ccccc1-n1c(CNC(=O)c2cccc([N+](=O)[O-])c2C)n[nH]c1=S | 2 | -4 | -2 | -1 | -2 | x | x
O=C1NC[C@H](Cc2ccccc2)N(C[C@H]2CCCN2C[C@H](Cc2ccccc2)N2C[C@H](Cc3ccccc3)N(CC3CCCCC3)C(=O)C2=O)C1=O | 0 | 14 | x | x | 14* | -5 | -3
COC(=O)[C@H]1C[C@@]2(N3CCCCC3)c3ccccc3N(C(=O)OC(C)(C)C)[C@H]2N1C(=O)OC(C)(C)C | 7 | x | x | x | 3 | x | x
O=c1cc(SCc2ccccc2)nc[nH]1 | -3 | -21 | x | x | 12* | -8 | -7
COC(=O)[C@]12C[C@H](CC(=O)NCC3CCCCC3)C(=O)N(Cc3cccc4ccccc34)C1=C[C@H](C1CCCC1)O[C@@H]2C | 1 | x | x | x | 11* | -1 | -8
CC(=O)Nc1c(C)nn(-c2ccc(C)c(C)c2)c1C | 2 | 0 | -3 | -2 | 9.6* | -5 | -2
SMILES | PLC-beta3 inh | PvdQ acylase | IMP-1 inhibitor | VIM-2 inh | PLC-gamma1 inh | PLCgamma1 ctr | PLCb3 confirm
CC(C)OC(=O)C1=CNCC(C)(C)c2c1[nH]c1cc(F)ccc21 | -30 | x | x | x | -23 | x | x
COc1ccc(CNCC#CC2=CCCCC2)c(OC)c1 | 0 | x | x | x | -2 | x | x
CN1C(=O)C[C@@](C#N)(C(=O)NCc2ccc3c(c2)OCO3)[C@H]1c1ccccc1 | 2 | x | x | x | 2 | x | x
C#CCN1CC(N(C)CCOC(=O)c2occ3ccccc23)CS1(=O)=O (stereo unspecified) | 0 | x | x | x | -1 | x | x
COc1ccc(S(=O)(=O)Nc2c(C)nc3nc(C)[nH]n3c2=O)cc1 | 8 | 15 | 0 | 0 | 11* | -8 | -2
CN1CCN(C(=O)/C(=C/c2ccccc2)c2ccccc2)CC1 | 9 | -16 | -3 | -4 | 9.8* | -6 | -1
O=c1cc(-c2ccc(O)cc2)oc2c1ccc1ccccc12 | -450 | -23 | x | x | -349 | x | x
O=S(=O)(c1ccc(C2CCCCC2)cc1)N1CCOCC1 | 0 | 4 | 1 | 1 | 2 | x | x
O=C(NC1CCCCN(Cc2ccc(Cl)cc2)C1=O)c1cccc(F)c1 (stereo unspecified) | 4 | x | x | x | 6 | x | x
COc1cc(/C=N/NC(=O)Cc2ccccc2)cc([N+](=O)[O-])c1O | -2 | 2 | -3 | -3 | 5 | x | x
Cc1ccc(S(=O)(=O)N2CCCC2C(c2ccccc2O)c2cn(C)c3ccccc23)cc1 (stereo unspecified) | 1 | x | x | x | 0 | x | x
Cc1ccc(NC(=O)CCNS(=O)(=O)c2cccc3nonc23)cc1 | 1 | 7 | -2 | 0 | 2 | x | x
CC(=O)Nc1c([N+](=O)[O-])cc2[nH]c(=O)[nH]c2c1[N+](=O)[O-] | 12* | 6 | -2 | -2 | 12* | -7 | 0
O=C1c2ccccc2C(=O)N1c1ccc(Br)c2cccnc12 | -12 | -14 | 0 | 3 | -12 | x | x
CCn1c(SCC(=O)Nc2ccc(OC)c(OC)c2)nnc1-c1cccs1 | 10 | -13 | -3 | 0 | 12* | -3 | -4
c1ccc2sc(-c3csc4c3CCNC4)nc2c1 | -6 | x | x | x | -5 | x | x
O=C1N2Cc3ccccc3C2CS(=O)(=O)N1Cc1ccccc1 (stereo unspecified) | -1 | x | x | x | 0 | x | x
Cc1ccc(C2CCC3(CCC(=O)N3CCO)CC2)cc1 (stereo unspecified) | 2 | x | x | x | -2 | x | x
Cc1ccccc1N1CCN(S(=O)(=O)c2ccc3c(c2)n(C)c(=O)c(=O)n3C)CC1 | 1 | x | x | x | 1 | x | x
COC(=O)[C@]12C[C@H](CC(=O)NCCc3ccccc3OC)C(=O)N(Cc3ccc(Cl)cc3Cl)C1=C[C@H](COCc1ccccc1)O[C@@H]2C | -5 | x | x | x | 1 | x | x
Cc1nc2ccccc2c2oc(C(=O)N3CCc4ccccc4C3)cc12 | -11 | 17 | -4 | 4 | -4 | x | x

Source: PubChem BioAssay (several laboratories)
